A selection: hits, their analogues and other compounds. The true share with any hit is near 4.2%.
OX1R antag-1 – antagonists of human orexin 1 receptor | actives 0.43% (n = 330,000) | inhibition, % at 5 µM | CHO/OX1R cells, Fluo-8 calcium fluorescence, orexin A | O43613 | AID 434989;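 active = inhibition above its plate's threshold, mean inhibition of all tested compounds on the plate plus 3 SD, cut at about 37% in these data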;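 also: 0% = orexin A challenge wells and 100% = SB-334867-A antagonist wells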
Target sequence (O43613 whole entry, looked up): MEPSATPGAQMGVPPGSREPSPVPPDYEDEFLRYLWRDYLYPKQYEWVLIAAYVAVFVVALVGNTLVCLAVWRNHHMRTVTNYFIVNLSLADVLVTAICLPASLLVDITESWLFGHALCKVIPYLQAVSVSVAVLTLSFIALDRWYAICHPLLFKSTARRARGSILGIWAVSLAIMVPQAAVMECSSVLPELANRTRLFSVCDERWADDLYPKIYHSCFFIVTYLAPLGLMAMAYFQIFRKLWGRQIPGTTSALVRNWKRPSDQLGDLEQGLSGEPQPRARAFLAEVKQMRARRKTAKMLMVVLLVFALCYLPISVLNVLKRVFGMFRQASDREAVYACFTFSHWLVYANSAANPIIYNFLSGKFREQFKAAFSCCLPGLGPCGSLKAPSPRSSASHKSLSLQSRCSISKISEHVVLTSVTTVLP
GalR3 antag – antagonists of human GalR3 | O60755 | HEK293 GalR3-CNG cAMP membrane potential fluorescence; galR3 body fused to GalR1 C-terminus | inhibition, % at 3 µM | actives 0.44% (n = 360,000) | AID 651719;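 active = inhibition above the screen-wide average plus 3 SD, cut at about 13% in these data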;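 also: forskolin and galanin both at EC90 stimulate the cells; cAMP rise reported by CNG channel membrane potential dye signal; 0% = forskolin plus galanin with DMSO and 100% = forskolin alone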
TAAR1 antagonist – human TAAR1 antagonism; actives 1.5% (n = 360,000); Q96RJ0; AID 624466; inhibition, % at 3 µM; CHO RD-HGA16 TAAR1, Fluo-8 calcium fluorescence, antagonist;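 active = inhibition above a per-plate cutoff, the mean inhibition of test compounds on that plate plus 3 SD, cut at about 49% in these data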;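 also: 0% = DMSO plus EC80 beta-PEA response and 100% = DMSO alone without agonist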
Target sequence (Q96RJ0 whole entry, looked up): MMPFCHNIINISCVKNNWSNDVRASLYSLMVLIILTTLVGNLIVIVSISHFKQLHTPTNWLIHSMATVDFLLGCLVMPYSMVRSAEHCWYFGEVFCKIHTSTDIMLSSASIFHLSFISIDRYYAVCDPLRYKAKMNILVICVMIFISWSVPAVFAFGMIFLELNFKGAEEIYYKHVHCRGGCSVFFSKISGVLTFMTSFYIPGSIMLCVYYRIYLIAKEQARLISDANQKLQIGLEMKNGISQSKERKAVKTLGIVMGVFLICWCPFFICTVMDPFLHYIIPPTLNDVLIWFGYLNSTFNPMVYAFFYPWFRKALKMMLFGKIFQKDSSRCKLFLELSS
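Test system: hTAAR1-expressing CHO RD-HGA16 cells, Gα16-coupled; Probe or stimulus: EC80 β-phenethylamine stimulus; Compound dosing: single nominal final test compound concentration of 3 µM; Timing: 140 s kinetic read after compound, 140 s after agonist; Signal: Fluo-8 calcium-sensitive fluorescence; Measure: % inhibition of agonist calcium response; Controls: DMSO and EC80 PEA controls.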
OX1R antag-2 – antagonists of human orexin 1 receptor (OX1R) | O43613 | OX1R-expressing cells, FRET antagonist read-out | inhibition, % at 6.6 µM | actives 1.8% (n = 330,000) | AID 485270; in the data active = inhibition mostly above about 38%, no sharp cut-off; inactive = mostly below about 40%;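 also: 0% = agonist challenge alone and 100% = reference antagonist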
CHO parental Ca – signal in parental CHO cells, OX1R antagonist counter-screen; parental CHO-K1, ATP-induced calcium, Fluo-8 fluorescence; inhibition, % at 5.6 µM; actives 0.63% (n = 330,000);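 active = inhibition above that plate's mean sample inhibition plus 3 SD, cut at about 26% in these data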;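 also: 0% = ATP-challenged DMSO wells and 100% = DMSO wells without ATP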
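Test system: untransfected parental CHO cell line. Compound: one dose, 5.6 µM nominal. Detection: intracellular calcium via Fluo-8 no-wash fluorescent dye. Measure: % inhibition. Benchmarks: ATP-challenged DMSO wells low, unchallenged DMSO wells high.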
TAAR1 agonist – human TAAR1 agonism | Q96RJ0 | CHO RD-HGA16 TAAR1, Fluo-8 calcium fluorescence; vehicle wells 0%, saturating PEA agonist 100% | activation, % at 3 µM | actives 0.99% (n = 360,000);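 active = activation above the mean activation of all test compounds in the run plus 3 SD, cut at about 38% in these data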
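test system = CHO RD-HGA16 cells carrying human TAAR1 plus Gα16 | schedule = 17-24 h seeding, 75 min 37 °C dye, 30 min RT | compound dosing = 3 µM single concentration | control set = DMSO and PEA EC100 | replicates = n 1 | signal = Fluo-8 fluorescence, 5 s baseline then 140 s kinetic read | measure = percent activation vs PEA EC100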
OX1R Ca confirm – OX1R (human) antagonism, confirmed | shares compounds with OX1R antag-1 | CHO/OX1R cells, orexin A calcium Fluo-8 fluorescence | AID 492963 | inhibition, % at 5 µM | actives 38% (n = 1,100); in the data active = inhibition above about 29%;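 also: 0% = agonist challenge alone and 100% = reference antagonist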
CHO Ca triplic – counter-screen for OX1R antagonists: effect in parental CHO cells; actives 9.3% (n = 1,100); inhibition, % at 5.6 µM; shares compounds with OX1R antag-1; parental CHO-K1, ATP-induced calcium, Fluo-8 fluorescence;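 active = inhibition above a per-plate limit, the mean inhibition of that plate's test compounds plus 3 SD, cut at about 25% in these data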;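 also: 0% = ATP challenge with DMSO and 100% = DMSO without ATP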
OX1R HTRF confirm – OX1R (human) antagonism, HTRF confirmed; shares compounds with OX1R antag-2; OX1R-expressing cells, HTRF antagonist assay; inhibition, % at 6.6 µM; actives 49% (n = 1,800); in the data active = inhibition above about 55%;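 also: CHO cells expressing OX1R stimulated with orexin A at about EC80; 0% = agonist challenge alone and 100% = reference antagonist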
CHO-K1 HTRF cnt – counter-screen: parental CHO-K1 HTRF response. shares compounds with OX1R antag-2. parental CHO-K1 cells, HTRF counterscreen. inhibition, % at 6.6 µM. actives 48% (n = 1,800). AID 493232; in the data active = inhibition above about 17%;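 also: 0% = agonist challenge with vehicle and 100% = vehicle alone without agonist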
TAAR1 ag conf – confirmation of human TAAR1 agonists | actives 82% (n = 2,400) | shares compounds with TAAR1 agonist | CHO RD-HGA16 TAAR1, Fluo-8 calcium fluorescence; scaled: DMSO 0%, maximal phenethylamine 100% | activation, % at 3 µM;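 active = activation above a cutoff set at the run's mean compound activation plus 3 SD, cut at about 39% in these data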
Ga16 nonsel ag – nonselective agonist in parental cells, TAAR1 agonist counter-screen | shares compounds with TAAR1 agonist | CHO-Ga16 parental, Fluo-8 calcium fluorescence; normalized to maximal ATP response, DMSO zero | activation, % at 3 µM | actives 50% (n = 2,400) | AID 651787;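 active = activation above the run cutoff, the mean activation over all tested wells plus 3 SD, cut at about 12% in these data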;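 also: 0% = DMSO wells and 100% = maximal ATP response on the peak over basal ratio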
TAAR1 desens – human TAAR1 agonist that also desensitizes the receptor; shares compounds with TAAR1 agonist; CHO RD-HGA16 hTAAR1, Fluo-8 calcium, beta-PEA response inhibition; inhibition, % at 3 µM; actives 46% (n = 2,400);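 active = inhibition above the run cutoff, the mean inhibition of all test compounds plus 3 SD, cut at about 49% in these data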;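 also: beta-PEA stimulus applied at its EC80; loss of beta-PEA calcium signal after compound pretreatment read as receptor desensitization; 0% = DMSO with beta-PEA at EC80 and 100% = DMSO alone without agonist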
Ga16 antag count – counter-screen for TAAR1 agonists: nonselective Ga16 antagonists; shares compounds with TAAR1 agonist; actives 39% (n = 2,400); CHO-Ga16 ATP-induced calcium, Fluo-8 fluorescence; inhibition, % at 3 µM; AID 651952;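 active = inhibition above the plate's mean compound inhibition plus 3 SD, computed per plate, cut at about 22% in these data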;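 also: 0% = EC80 ATP with DMSO and 100% = DMSO wells without ATP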
* = called active by the depositor; . = not tested or not shown; + = active, no number.

SMILES	OX1R antag-1	GalR3 antag	TAAR1 antagonist	OX1R antag-2	CHO parental Ca	TAAR1 agonist	OX1R Ca confirm	CHO Ca triplic	OX1R HTRF confirm	CHO-K1 HTRF cnt	others
Oc1ccc(C(=C(Cl)Cl)c2ccc(O)cc2)cc1	3.2	.	.	-1.7	-1.8	.	.	.	.	.
COC(=O)C1=C(c2ccc(F)cc2OCc2ccccc2)C[C@@H]2CC[C@H]1N2C(=O)NCc1ccc(C)cc1	56.2*	-7.8	59.7*	21.7	-2.9	7.0	-2.8	-14.9	.	.
CC1(C)CSC(=NCc2ccccc2)N1	29.4	-7.5	88.2*	7.7	19.9	132.3*	62.8*	35.3*	.	.	TAAR1 ag conf=111.3*;Ga16 nonsel ag=81.0*;TAAR1 desens=95.0*;Ga16 antag count=67.7*
CCC(C)N1C(=O)/C(=C\c2ccc(N3CCCCCC3)cc2)C(=O)NC1=S (stereo unspecified)	-15.7	-8.5	4.2	14.6	-6.2	8.2	.	.	.	.
Oc1ccc(C2NCc3ccccc3-n3cccc32)cc1Cl (stereo unspecified)	-0.1	-6.5	-11.0	22.8	2.8	17.7	0.2	-9.6	.	.
O=C1C(=O)c2ccccc2-c2ccccc21	3.7	2.6	-4.4	105.5*	-17.7	6.3	.	.	60.5*	28.6*
O=c1[nH]c(O)c(N=Nc2cc([N+](=O)[O-])ccc2O)c(=O)[nH]1	-4.7	2.8	18.2	+	3.9	2.6	.	.	71.2*	93.2*
CNc1ccc2nc3ccccc3[n+](C)c2c1	-8.3	-8.9	-12.2	94.2*	6.1	3.4	.	.	65.8*	145.0*
CCCCCCn1c(=O)c(C(=O)Nc2ncccc2C)c(O)c2ccccc21	30.5	-11.6	73.6*	12.8	20.0	106.0*	-0.3	6.2	.	.	TAAR1 ag conf=54.5*;Ga16 nonsel ag=30.0*;TAAR1 desens=48.0;Ga16 antag count=35.2*
CCOc1cc(CNCCc2cccc(F)c2)ccc1OC	-21.2	-6.7	-14.2	-3.0	-21.2	21.6	.	.	.	.
CCCC(=O)Nc1ccc(N2CCN(CC)CC2)c(Cl)c1	-14.2	-2.3	-10.4	19.8	-12.0	12.7	.	.	.	.
O=C1NC(=O)N(c2ccc3c(c2)OCO3)C(=O)/C1=C/c1ccc(N2CCCC2)o1	-1.9	-7.5	8.9	92.2*	1.7	5.1	.	.	46.4	74.9*
Cc1ccc(CNCCc2ccccc2F)cc1	-33.1	-4.6	-16.6	9.8	-17.6	11.4	.	.	.	.
COC(=O)C1=C(c2cccc(OCc3ccccc3)c2)C[C@@H]2CC[C@H]1N2C(=O)NCc1ccccc1OC	51.7*	-2.3	18.6	10.1	-7.2	1.1	-6.6	-5.5	.	.
CN1CCN(c2ccc([N+](=O)[O-])c3no[n+]([O-])c23)CC1	12.9	-6.8	6.9	77.0*	22.1	25.9	.	.	74.1*	106.5*
Cc1cc(Br)c(NC(=O)CN2CC=C(c3ccccc3)CC2)c(Br)c1	-18.5	-5.2	-7.8	31.7	-22.1	2.6	.	.	.	.
CCCCCn1c(=O)c(C(=O)Nc2ccccc2C)c(O)c2ccccc21	-7.8	-2.4	13.8	6.0	-9.5	3.2	.	.	.	.
CCOC(=O)C1(CCc2ccccc2)CCN(Cc2cccc3cnccc23)CC1	-50.7	-6.0	-6.2	26.7	-8.3	15.4	.	.	.	.
O=C(NC1CN2CCC1CC2)c1cc(Cl)c([N+](=O)[O-])c2nc[nH]c12 (stereo unspecified)	0.6	2.0	5.6	130.2*	-12.8	2.5	.	.	48.5	82.9*
CCOC(=O)[C@]12Cc3cc(OC)ccc3[C@H]1N(CC(=O)OC)C(=O)c1ccccc12	.	-4.8	4.0	.	.	2.7	.	.	.	.
O=C(NCCCN1CC1)Nc1cccc2ccccc12	.	2.3	-5.2	.	.	1.8	.	.	.	.
C1CNC2NCCNC2N1 (stereo unspecified)	.	-3.1	-3.5	.	.	-0.1	.	.	.	.
N#CC1(c2ccccc2)CCN(C2CC(=O)N(c3cccc(F)c3)C2=O)CC1 (stereo unspecified)	-13.1	3.2	-3.2	13.7	-11.2	2.1	.	.	.	.
CC(=O)OC1CCC2(C)C3CCC4(C)C(OC(C)=O)CCC4C3C(C)C2(O)C1 (stereo unspecified)	.	-6.9	-18.5	.	.	2.2	.	.	.	.
O=C(O)C(Cc1cnc[nH]1)NS(=O)(=O)c1ccc(Cl)cc1 (stereo unspecified)	34.9	-3.6	-7.4	-1.5	0.3	11.5	2.3	3.0	.	.
SMILES	OX1R antag-1	GalR3 antag	TAAR1 antagonist	OX1R antag-2	CHO parental Ca	TAAR1 agonist	OX1R Ca confirm	CHO Ca triplic	OX1R HTRF confirm	CHO-K1 HTRF cnt	others
CCOc1cc(CNCCc2c[nH]c3ccccc23)cc(Cl)c1OC	-36.7	-10.2	20.5	104.9*	-17.0	17.6	.	.	17.1	3.2
COc1cccc(OP(=O)(Nc2ccccc2)Oc2cccc(OC)c2)c1	45.0*	.	.	59.6*	-3.8	.	29.0*	0.4	47.3	0.0
COC(=O)C1=C(c2ccccc2OCc2ccccc2)C[C@@H]2CC[C@H]1N2C(=O)NCCOc1ccccc1Cl	61.6*	-7.8	33.0	52.6*	-10.9	22.5	33.0*	-10.0	70.1*	-1.8
Cc1nc2c(=O)n(C)c(=O)nc-2n(C)n1	2.2	-5.3	8.2	+	-7.5	10.7	.	.	84.0*	99.9*
C/C(=C\c1ccc(N(C)C)cc1)[N+](=O)[O-]	7.1	-3.8	13.0	34.6	8.3	15.9	.	.	.	.
COc1ccc(C(=O)OC2CC3CCC(C2)[N+]3(C)[O-])cc1OC (stereo unspecified)	-12.4	-11.5	-12.3	0.7	4.5	5.4	.	.	.	.
O=C1C(=O)c2cccc3cccc1c23	-2.5	3.7	-7.5	101.0*	-6.9	6.9	.	.	30.8	41.9*
